# Results pooled from the literature.
# Each line is one published result; the experiments were not run side by side.
# rep methyltransferase: Replicase polyprotein 1ab, methyltransferase (rep, Severe acute respiratory syndrome coronavirus 2, UniProt P0DTD1)
# rep main protease: Replicase polyprotein 1ab, main protease (rep, Severe acute respiratory syndrome coronavirus 2, UniProt P0DTD1)
Compound,target,effect on,action,technique,notes,measurement,result
CCC(Sc1nnc2c(n1)[nH]c1ccccc12)C(=O)N1c2ccccc2Sc2ccccc21 (stereo not shown),rep methyltransferase,enzyme activity,inhibitor,,,IC50,> 100 µM
Cc1c(O)cccc1C(=O)N[C@@H](CSc1ccccc1)[C@H](O)CN1C[C@H]2CCCC[C@H]2C[C@H]1C(=O)NC(C)(C)C,rep main protease,enzyme activity,inhibitor,,,IC50,28.8 µM
O=C(O)c1cc(O)c(O)c(O)c1,rep main protease,enzyme activity,inhibitor,,with preincubation,IC50,< 10 µM
O=C(N1CCC2(CC1)C[C@H](CN1CCCCS1(=O)=O)CCO2)C1(c2ccccc2)CCCC1,"Replicase polyprotein 1ab, helicase (rep, Severe acute respiratory syndrome coronavirus 2, UniProt P0DTD1)",ATPase activity,inhibitor,,,IC50,> 100 µM
O=C(O[C@@H]1Cc2c(O)cc(O)cc2O[C@@H]1c1ccc(O)c(O)c1)c1cc(O)c(O)c(O)c1,rep main protease,enzyme activity,inhibitor,,with preincubation,IC50,< 10 µM
CCC1CC(c2ccc(C(=O)O)cc2)=NN1c1ccc(C#N)c(Cl)c1 (stereo not shown),rep methyltransferase,enzyme activity,inhibitor,,,IC50,0.42 µM
C[C@@H]1CCO[C@H]2Cn3cc(C(=O)NCc4ccc(F)cc4F)c(=O)c(O)c3C(=O)N12,rep main protease,enzyme activity,inhibitor,,,IC50,49.4 µM
COc1ccc(OC)c(C(O)C(C)N)c1 (stereo not shown),"Alpha-1A adrenergic receptor (ADRA1A, Homo sapiens, UniProt P35348)",protein level,degrader,western blot,,DC50,17.4 µM
N#Cc1ccc(N2CCC(c3ccc(C(=O)O)cc3)=N2)cc1Cl,rep methyltransferase,enzyme activity,inhibitor,,,IC50,53.1 µM
CC1(C)O[C@@H]2C[C@H]3[C@@H]4C[C@H](F)C5=CC(=O)C=C[C@]5(C)[C@@]4(F)[C@@H](O)C[C@]3(C)[C@]2(C(=O)CO)O1,rep main protease,enzyme activity,inhibitor,,,IC50,69.1 µM
